Drawing on ChEMBL document CHEMBL1125259, “Lipophilic glycosyl phosphotriester derivatives of AZT: synthesis, NMR transmembrane transport study, and antiviral activity” (1991), this text covers Activity (c.p.m. 50ul-1), inhibition and Protection for seven compounds.

The target in test [1] is Human immunodeficiency virus type 1 reverse transcriptase (Human immunodeficiency virus 1) (UniProt Q72547). Put plainly: Compound ability to inhibit the production of HIV reverse transcriptase (RT) in culture supernatant of CEM-CL13 on at 26 days at a concentration 1 uM. The format is functional. A digest of the protocol: (§1)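 CEM-C113 cells in RPMI 1640 with 5% heat-inactivated FCS and polybrene (2 µg/mL) were plated at 1×10^5 cells/mL with compound in PBS, in triplicate, and infected with HIV-1 LAV-Bru. From day 7, every 3–4 days, fresh medium with or without drug was added and 50 µL supernatant was taken for RT microassay. The RT microassay used poly(rA)-oligo(dT) and (methyl-³H)dTTP for 1 h at 37 °C, with TCA precipitation, read as cpm/50 µL.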

The target is the same in test [2]. Briefly: Compound ability to inhibit the production of HIV reverse transcriptase (RT) in culture supernatant of CEM-CL13 on at 22 days at a concentration 1 uM. The format is functional. A digest of the protocol: as §1
The target is the same in test [3]. Briefly: Compound ability to inhibit the production of HIV reverse transcriptase (RT) in culture supernatant of CEM-CL13 on at 15 days at a concentration 1 uM. The format is functional. The essentials: as §1
Test [4] shares this target. Put plainly: Percent inhibition measured as the production of HIV reverse transcriptase (RT) in culture supernatant of monocytic U937 on at 14 days at a concentration 0.2 uM. The format is functional. The essentials:
(§2)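 U937 cells in RPMI 1640 with 5% heat-inactivated FCS, penicillin, streptomycin and polybrene (2 μg/mL), 37 °C, 5% CO2. Infected with HIV-1 LAV-Bru; compounds diluted in PBS. 50 μL supernatant aliquots were assayed for RT: 1 h, 37 °C, pH 7.8, Mg2+, poly(rA)-oligo(dT), [3H]dTTP, TCA-pyrophosphate stop, filter counting. % inhibition = 100 − 100 × (treated cpm / virus-control cpm).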

For test [5] the target is unchanged. The following applies: at 25 µM.
Test [6] has the same target. To be noted: at 25 µM. The source holds these as a separate data set.
Test [7] has the same target. Briefly: Compound ability to inhibit the production of HIV reverse transcriptase (RT) in culture supernatant of CEM-CL13 on at 22 days at a concentration 5 uM. The format is functional. The essentials:
as §1

The target is the same in test [8]. Briefly: Compound ability to inhibit the production of HIV reverse transcriptase (RT) in culture supernatant of CEM-CL13 on at 26 days at a concentration 5 uM. Format: functional. A digest of the protocol:
as §1

Test [9] has the same target. Put plainly: Compound ability to inhibit the production of HIV reverse transcriptase (RT) in culture supernatant of monocytic U937 on at 11 days at a concentration 5 uM. Format: functional. A digest of the protocol:
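HIV-1-infected monocytic U937 cultures were kept up to 14 days with compound. Supernatant RT activity was measured as for CEM-C113, as [³H] cpm/50 µL. % inhibition = 100 − 100 × (cpm of treated samples / cpm of control virus).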

Test [10] has the same target. Put plainly: Percent inhibition measured as the production of HIV reverse transcriptase (RT) in culture supernatant of monocytic U937 on at 7 days at a concentration 5 uM. Format: functional. A digest of the protocol:
as §2

The target is the same in test [11]. Put plainly: Percent inhibition measured as the production of HIV reverse transcriptase (RT) in culture supernatant of monocytic U937 on at 14 days at a concentration 5 uM. Format: functional. A digest of the protocol: as §2
Test [12] has the same target. Put plainly: Compound ability to inhibit the production of HIV reverse transcriptase (RT) in culture supernatant of CEM-CL13 on at 15 days at a concentration 5 uM. The format is functional. The essentials: as §1
For test [13] the target is unchanged. Briefly: Compounds were evaluated for anti-RT activity by MTT dose and %protection was reported at 7 days of culture. The essentials: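 HIV-1 was preincubated with compound at 25 µM for 60 min at 37 °C, pelleted, and added to CEM-C113 cells (1×10^5 cells/mL) for 60 min at 37 °C. Medium was then replaced without compound. At days 7 and 9, viability was read by MTT assay on 100 µL of cell suspension.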

Molecules are shown by their SMILES.

For the compound `CCCCCCCCCCCCCCCCOP(=O)(OC[C@H]1OC(O)[C@H](O)[C@@H](O)[C@@H]1O)OC[C@H]1OC(n2cc(C)c(=O)[nH]c2=O)C[C@@H]1N=[N+]=[N-]` (some centres undefined), the results for the Activity (c.p.m. 50ul-1) in test [1], in [2] and in [3] were 72000, 33000 and 750, respectively. The inhibition in test [4] was 14%.

Turning to `Cc1cn([C@H]2C[C@H](N=[N+]=[N-])[C@@H](COP(=O)(O)OC[C@H]3OC(O)[C@H](O)[C@@H](O)[C@@H]3O)O2)c(=O)[nH]c1=O` (some centres undefined), the inhibition in [5] turned out to be 73%; in test [6], 0%; in test [10] it was 43%; in test [11] it was 0%. For the same compound, the Activity (c.p.m. 50ul-1) was 1500 in test [7], 6000 in test [8], 211000 in [9] and 400 in test [12]. The same compound came in with a Protection in [13] of 36%.

On to `Cc1cn([C@H]2C[C@H](N=[N+]=[N-])[C@@H](CO)O2)c(=O)[nH]c1=O` [ZIDOVUDINE], for which the inhibition turned out to be 96% in test [5]; 25% in [6]; 86% in [10]; 0% in test [11]; 0% in test [4]. The Activity (c.p.m. 50ul-1) in [7] stood at 500; in test [1], 12000; in [2], 1700; in test [8], 1300; in test [9], 118000; in test [3], 600. The compound also returned an Activity (c.p.m. 50ul-1) in test [12] of 500.

For `CCCCCCCCCCCCCCCCOP(=O)(OCCO[C@H]1O[C@H](CO)[C@@H](O)[C@H](O)[C@@H]1O)OCC1OC(n2cc(C)c(=O)[nH]c2=O)CC1N=[N+]=[N-]` (some centres undefined), the values for the Activity (c.p.m. 50ul-1) in test [1], in test [2] and in test [3] were 64000, 48000 and 5500, respectively. Moreover, the inhibition in [4] is 0%.

For `CCCCCCCCCCCCCCCCOP(=O)(OC[C@H]1OC(O)[C@@H](O)[C@@H](O)[C@@H]1O)OC[C@H]1OC(n2cc(C)c(=O)[nH]c2=O)C[C@@H]1N=[N+]=[N-]` (some centres undefined), the Activity (c.p.m. 50ul-1) was determined as 20000 in [1], 3900 in [2] and 500 in [3]. The inhibition in test [4] was 0%.

For `Cc1cn([C@H]2C[C@H](N=[N+]=[N-])[C@@H](COP(=O)(O)OCCO[C@H]3O[C@H](CO)[C@@H](O)[C@H](O)[C@@H]3O)O2)c(=O)[nH]c1=O`, the inhibition in [5] amounted to 77%; in test [6], 20%; in [10], 20%; in test [11], 0%. The Activity (c.p.m. 50ul-1) in test [7] is 5500; in [8], 42000; in test [9], 192000; in [12], 852.

On to `Cc1cn([C@H]2C[C@H](N=[N+]=[N-])[C@@H](COP(=O)(O)OC[C@H]3OC(O)[C@@H](O)[C@@H](O)[C@@H]3O)O2)c(=O)[nH]c1=O` (some centres undefined), for which the inhibition in test [5] stood at 86%; in test [6] it was 2%; in test [10], 46%; in test [11], 0%. The Activity (c.p.m. 50ul-1) in [7] was 12000; in [8], 103000; in test [9], 193000; in test [12] it was 1300.
